Laboratory results from ChEMBL document CHEMBL4364261, “Positive Charge Patterning and Hydrophobicity of Membrane-Active Antimicrobial Peptides as Determinants of Activity, Toxicity, and Pharmacokinetic Stability” (J Med Chem, 2019).
Active and inactive are the calls of the source. The calls are words filed in the database; no cut-off is given here.

Tested on: Lipid bilayer
Experiment: Binding affinity to POPC membrane at 25 uM by CD spectroscopic analysis
Format: ADME
Conditions: not given
Outline: (§1)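 CD spectra of 25 μM peptide in 10 mM Tris, 10 mM NaCl, pH 7.4, with 2 mg/mL E. coli total lipid extract or POPC liposomes, equilibrated overnight. Helicity judged at 222 nm. Average of at least three independent experiments.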

| Substance | Activity |
| --- | --- |
| H-KAAKKFAKAWAKAFKAA-NH2 | Not Active |
| H-KKKAAFAKAWAKAFKAA-NH2 | Not Active |
| H-KKKKAAFAKAWAKAFAA-NH2 | Not Active |
| H-KKKKKKAAFAAWAAFAA-NH2 | Not Active |

Continued, values first:

| Activity | Substance |
| --- | --- |
| Not Active | H-KKAKAFAKAWAKAFKAA-NH2 |
| Not Active | H-KKKKKAAFAKAWAAFAA-NH2 |

Tested on: Escherichia coli
Experiment: Induction of terbium(3)-loaded Escherichia coli lipid extract liposome membrane disruption at 10 uM measured after 20 mins by fluorescence assay relative to control
Format: cell membranes
Conditions: not given

| Activity [%] | Substance |
| --- | --- |
| 8 | H-KAAKKFAKAWAKAFKAA-NH2 |
| 80 | H-KKAKAFAKAWAKAFKAA-NH2 |
| 80 | H-KKKAAFAKAWAKAFKAA-NH2 |

| Substance | Activity [%] |
| --- | --- |
| H-KKKKKKAAFAAWAAFAA-NH2 | 35 |

Tested on: not listed separately
Experiment: Stability of the compound assessed as Engyodontium album PMSF-pretreated proteinase K-mediated compound hydrolysis at 20 uM incubated for 10 mins at 70 degC by coomassie blue staining-based NuPAGE analysis
Format: ADME
Conditions: parengyodontium album, 1 h, in the assay text read “incubated for up to 1 hr at 37 degC” for “incubated for 10 mins at 70 degC”
Outline: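 Reactions stopped with 5 mM PMSF; PMSF-preinhibited enzyme served as control. Samples heated 70 °C for 10 min and run on 12% Bis-Tris gels with Coomassie staining. Band density normalized to T0.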

| Substance | Stability |
| --- | --- |
| H-KAAKKFAKAWAKAFKAA-NH2 | Unstable |
| H-KKKAAFAKAWAKAFKAA-NH2 | Unstable |
| H-KKKKAAFAKAWAKAFAA-NH2 | Unstable |
| H-KKKKKKAAFAAWAAFAA-NH2 | Stable |

The remaining lines, values ahead:

| Stability | Substance |
| --- | --- |
| Unstable | H-KKAKAFAKAWAKAFKAA-NH2 |
| Stable | H-KKKKKAAFAKAWAAFAA-NH2 |

Tested on: Pseudomonas aeruginosa
Experiment: Antibacterial activity against tobramycin-pretreated Pseudomonas aeruginosa isolate 287 measured after 20 hrs by microtiter dilution method
Format: functional
Conditions: not given
Outline: (§2)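 Mueller-Hinton broth microdilution; 2-fold serial dilutions of peptide from 0 to 50 μM incubated 20 h at 37 °C with 50 000 cfu/well from an overnight MHB culture. Bacterial growth read as background-subtracted OD600. MIC recorded as the peptide concentration at which growth is inhibited. P. aeruginosa isolates came from sputum of cystic fibrosis patients with infections persisting after inhaled tobramycin.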

| Substance | MIC [µM] |
| --- | --- |
| H-KAAKKFAKAWAKAFKAA-NH2 | > 50 |
| H-KKKAAFAKAWAKAFKAA-NH2 | > 50 |
| H-KKKKAAFAKAWAKAFAA-NH2 | > 50 |
| H-KKKKKKAAFAAWAAFAA-NH2 | 3.1 |

Other lines, results leading:

| MIC [µM] | Substance |
| --- | --- |
| 50 | H-KKAKAFAKAWAKAFKAA-NH2 |
| 50 | H-KKKKKAAFAKAWAAFAA-NH2 |

Tested on: Pseudomonas aeruginosa
Experiment: Antibacterial activity against tobramycin-pretreated Pseudomonas aeruginosa isolate 214 measured after 20 hrs by microtiter dilution method
Format: functional
Conditions: not given
Outline: as §2

| Substance | MIC [µM] |
| --- | --- |
| H-KAAKKFAKAWAKAFKAA-NH2 | > 50 |
| H-KKKAAFAKAWAKAFKAA-NH2 | 50 |
| H-KKKKAAFAKAWAKAFAA-NH2 | 50 |
| H-KKKKKKAAFAAWAAFAA-NH2 | 3.1 |

More lines, now with the values ahead:

| MIC [µM] | Substance |
| --- | --- |
| 50 | H-KKAKAFAKAWAKAFKAA-NH2 |
| 25 | H-KKKKKAAFAKAWAAFAA-NH2 |

Tested on: Pseudomonas aeruginosa
Experiment: Antibacterial activity against tobramycin-pretreated Pseudomonas aeruginosa isolate 380 after 20 hrs by microtiter dilution method
Format: functional
Conditions: not given
Outline: as §2

| Substance | MIC [µM] |
| --- | --- |
| H-KAAKKFAKAWAKAFKAA-NH2 | > 50 |
| H-KKKAAFAKAWAKAFKAA-NH2 | > 50 |
| H-KKKKAAFAKAWAKAFAA-NH2 | 50 |
| H-KKKKKKAAFAAWAAFAA-NH2 | 12.5 |

Other lines, results leading:

| MIC [µM] | Substance |
| --- | --- |
| > 50 | H-KKAKAFAKAWAKAFKAA-NH2 |
| 50 | H-KKKKKAAFAKAWAAFAA-NH2 |

Tested on: Escherichia coli
Experiment: Antibacterial activity against Escherichia coli K-12 measured after 20 hrs by microtiter dilution method
Format: functional
Conditions: K-12, 20 h
Outline: as §2

| Substance | MIC [µM] |
| --- | --- |
| H-KAAKKFAKAWAKAFKAA-NH2 | 12.5 |
| H-KKKAAFAKAWAKAFKAA-NH2 | 25 |
| H-KKKKAAFAKAWAKAFAA-NH2 | 12.5 |
| H-KKKKKKAAFAAWAAFAA-NH2 | 1.6 |

Results, then the substance that gave them:

| MIC [µM] | Substance |
| --- | --- |
| 12.5 | H-KKAKAFAKAWAKAFKAA-NH2 |
| 6.3 | H-KKKKKAAFAKAWAAFAA-NH2 |

Tested on: not listed separately
Experiment: Hemolytic activity in human RBC assessed as hemolysis at 40 uM measured after 1 hr
Format: ADME, cell-based, Erythrocyte
Conditions: human red blood cells (erythrocytes), read-out: Activity
Outline: (§3)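 Fresh human erythrocytes washed and resuspended in PBS to a final 4% (v/v). Incubated 1 h at 37 °C with 2-fold serial peptide dilutions from 0 to 640 μM. Supernatant absorbance at 540 nm; PBS taken as 0% and 1% Triton as 100% hemolysis. Standard deviation reported; one-way ANOVA applied.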

| Substance | hemolysis at 1 h, 40 µM [%] |
| --- | --- |
| H-KAAKKFAKAWAKAFKAA-NH2 | 0 |
| H-KKAKAFAKAWAKAFKAA-NH2 | 0 |
| H-KKKAAFAKAWAKAFKAA-NH2 | 0 |
| H-KKKKAAFAKAWAKAFAA-NH2 | 0 |
| H-KKKKKAAFAKAWAAFAA-NH2 | 0 |
| H-KKKKKKAAFAAWAAFAA-NH2 | 0 |

Tested on: Pseudomonas aeruginosa
Experiment: Antibacterial activity against tobramycin-pretreated Pseudomonas aeruginosa isolate 330 after 20 hrs by microtiter dilution method
Format: functional
Conditions: not given
Outline: as §2

| Substance | MIC [µM] |
| --- | --- |
| H-KAAKKFAKAWAKAFKAA-NH2 | > 50 |
| H-KKKAAFAKAWAKAFKAA-NH2 | > 50 |
| H-KKKKAAFAKAWAKAFAA-NH2 | > 50 |
| H-KKKKKKAAFAAWAAFAA-NH2 | 25 |

Second part, the substance after the results:

| MIC [µM] | Substance |
| --- | --- |
| > 50 | H-KKAKAFAKAWAKAFKAA-NH2 |
| 50 | H-KKKKKAAFAKAWAAFAA-NH2 |

Tested on: Escherichia coli
Experiment: Binding affinity to Escherichia coli lipid extract liposome membrane at 10 uM by tryptophan fluorescence quenching method
Format: cell membranes
Conditions: not given
Outline: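 Acrylamide quenching of Trp; peptide 10 μM with 0.8 mg/mL E. coli lipid liposomes. Excitation at 295 nm, emission 310–400 nm. Read-out is the Stern–Volmer slope, with larger slopes meaning more quenching. At least two independent experiments, error given as standard deviation.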

| Substance | Activity |
| --- | --- |
| H-KAAKKFAKAWAKAFKAA-NH2 | Active |
| H-KKKKKKAAFAAWAAFAA-NH2 | Active |

Tested on: Escherichia coli
Experiment: Binding affinity to Escherichia coli lipid extract liposome membrane at 25 uM by CD spectroscopic analysis
Format: cell membranes
Conditions: not given
Outline: as §1

| Substance | Activity |
| --- | --- |
| H-KAAKKFAKAWAKAFKAA-NH2 | Active |
| H-KKKAAFAKAWAKAFKAA-NH2 | Active |
| H-KKKKAAFAKAWAKAFAA-NH2 | Active |
| H-KKKKKKAAFAAWAAFAA-NH2 | Active |

The next lines start with the values.

| Activity | Substance |
| --- | --- |
| Active | H-KKAKAFAKAWAKAFKAA-NH2 |
| Active | H-KKKKKAAFAKAWAAFAA-NH2 |

Tested on: Escherichia coli
Experiment: Binding affinity to Escherichia coli lipid extract liposome membrane at 10 uM by tryptophan fluorescence method
Format: cell membranes
Conditions: not given
Outline: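 Peptide at 10 μM in 10 mM Tris, 10 mM NaCl, pH 7.4, with 0.8 mg/mL E. coli total lipid extract or POPC liposomes, equilibrated overnight before recording. Trp excited at 280 nm, emission scanned 300–400 nm. After background subtraction, the wavelength of maximal emission was taken.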

| Substance | Activity |
| --- | --- |
| H-KAAKKFAKAWAKAFKAA-NH2 | Active |
| H-KKKAAFAKAWAKAFKAA-NH2 | Active |
| H-KKKKAAFAKAWAKAFAA-NH2 | Active |
| H-KKKKKKAAFAAWAAFAA-NH2 | Active |

Other lines, results leading:

| Activity | Substance |
| --- | --- |
| Active | H-KKAKAFAKAWAKAFKAA-NH2 |
| Active | H-KKKKKAAFAKAWAAFAA-NH2 |

Tested on: not listed separately
Experiment: Hemolytic activity in human RBC assessed as hemolysis at 320 to 640 uM measured after 1 hr
Format: ADME, cell-based, Erythrocyte
Conditions: human red blood cells (erythrocytes), read-out: Activity
Outline: as §3

| Substance | hemolysis at 1 h, up to 640 µM [%] |
| --- | --- |
| H-KAAKKFAKAWAKAFKAA-NH2 | < 1 |
| H-KKAKAFAKAWAKAFKAA-NH2 | < 1 |
| H-KKKAAFAKAWAKAFKAA-NH2 | < 1 |
| H-KKKKAAFAKAWAKAFAA-NH2 | < 1 |
| H-KKKKKAAFAKAWAAFAA-NH2 | < 1 |
| H-KKKKKKAAFAAWAAFAA-NH2 | < 1 |

Tested on: Pseudomonas aeruginosa
Experiment: Antibacterial activity against Pseudomonas aeruginosa PAO1 measured after 20 hrs by microtiter dilution method
Format: functional
Conditions: PAO1, 20 h
Outline: as §2

| Substance | MIC [µM] |
| --- | --- |
| H-KAAKKFAKAWAKAFKAA-NH2 | 50 |
| H-KKKAAFAKAWAKAFKAA-NH2 | 50 |
| H-KKKKAAFAKAWAKAFAA-NH2 | 50 |
| H-KKKKKKAAFAAWAAFAA-NH2 | 12.5 |

Other lines, results leading:

| MIC [µM] | Substance |
| --- | --- |
| 25 | H-KKAKAFAKAWAKAFKAA-NH2 |
| 25 | H-KKKKKAAFAKAWAAFAA-NH2 |
